# Assay results as given in ChEMBL document CHEMBL1141484, “Radiosyntheses of two positron emission tomography probes: [11C]Oseltamivir and its active metabolite [11C]Ro 64-0802” (Bioorg Med Chem Lett, 2008).
# Assay: Ratio of drug level in brain to blood in iv dosed mouse
# Format: ADME, organism-based
# Settings: brain/whole blood, read-out: BBR
# Outline: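 Brain/blood radioactivity ratio was taken from decay-corrected %ID/g tissue in whole brain and blood. Samples came from male Wister mice (30 g, 7 weeks) given the 11C tracer iv by tail vein (average 20 MBq/400 µL). Mice were sacrificed at 1–60 min after injection, three per time point.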
row,SMILES,Kp
1,CCOC(=O)C1=C[C@@H](OC(CC)CC)[C@H](N[11C](C)=O)[C@@H](N)C1,0.07
2,CCC(CC)O[C@@H]1C=C(C(=O)O)C[C@H](N)[C@H]1N[11C](C)=O,0.06
